From PubChem BioAssay
Most compounds without a hit are left out; they make up all but 0.65% or so of the library.
HePTP inh = blocks human HePTP tyrosine phosphatase | P35236 | recombinant HePTP phosphatase activity, OD absorbance | inhibition, % at 20 µM | 110,000 tested, 0.64% active | AID 521; in the data active = inhibition above about 50%
Target sequence (P35236 whole entry, looked up): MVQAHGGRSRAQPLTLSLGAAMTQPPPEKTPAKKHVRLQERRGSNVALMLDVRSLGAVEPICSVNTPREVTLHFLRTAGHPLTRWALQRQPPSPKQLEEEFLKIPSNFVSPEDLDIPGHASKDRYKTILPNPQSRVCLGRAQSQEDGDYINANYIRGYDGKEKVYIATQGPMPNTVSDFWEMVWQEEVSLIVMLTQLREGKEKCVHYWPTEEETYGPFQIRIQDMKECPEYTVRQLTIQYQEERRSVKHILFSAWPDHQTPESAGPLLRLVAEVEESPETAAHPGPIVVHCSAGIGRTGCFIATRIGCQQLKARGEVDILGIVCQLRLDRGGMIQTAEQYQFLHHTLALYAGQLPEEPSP
AP complement = orthogonal test for alternative complement pathway inhibitors; Human serum alternative complement pathway, LPS-coated ELISA, C3 deposition; tested in compound mixtures; inhibition, % at 5 µM; 62,000 tested, 0.08% active;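 active = inhibition above 30% in each of the two pooled mixtures holding the compound, so the lower value exceeds 30%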
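Test system: human serum complement alternative pathway, C3 deposition onto LPS / Medium: Mg2+-EGTA GVB++ buffer containing human serum at 1:15 dilution / Probe or stimulus: Plate-bound LPS / Times: 1 h at 37 °C / Signal: ELISA with HRP anti-human C3 antibody, TMB substrate, absorbance 450 nm / Measure: percent inhibition / Repeats: two pool placements per compound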
TNAP act DEA = activates human TNAP at intermediate phosphate acceptor concentration. P05186. activation factor at 20 µM. 64,000 tested, under 10 active. AID 813. purified TNAP, CDP-star luminescence, 100 mM DEA, 30 min; hits give high values; scale: 0 levamisole-inhibited, 1 vehicle-only enzyme;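 active = activation factor of at least 2 at 20 µM, relative to controls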
A number is an active result; - = inactive; . = no result given.

SMILES	HePTP inh	AP complement	TNAP act DEA
Cc1c(-c2ccco2)[n+](=O)c2c(n1[O-])CCC2	-	-	-
Cc1ccc(S(=O)(=O)NCc2nnc(NC(=O)c3ccc(Br)cc3)s2)cc1	57.6	.	.
CC12CCC(C(=O)N(c3cccc(O)c3)C1=O)C2(C)C (centres undefined)	-	.	.
Cc1ccc(NC(=O)CSc2nc3ccccc3s2)c([N+](=O)[O-])c1	-	.	.
O=C(O)CCCCCCCCCCN1C(=O)/C(=C/c2cccc(Br)c2)SC1=S	102	.	.
CCOc1cc(/C=C2/C(=O)NN(c3ccc(I)cc3)C2=O)ccc1O	90	.	.
O=C(CN1CCN(C(c2ccccc2)c2ccccc2)CC1)N1CCOCC1	-	-	-
O=C1NN(c2ccc(F)c(Cl)c2)C(=O)/C1=C\c1ccc(-c2cccc(C(=O)O)c2)o1	-	.	.
O=C(O)c1cccc(-c2ccc(C=C3C(=O)c4ccccc4C3=O)o2)c1	98.4	.	.
O=C1N=c2ccccc2=C1c1s/c(=N/N=C2/C(=O)Nc3ccccc32)n(-c2ccc(O)cc2)c1O	98	.	.
COc1ccc(C2NC(=S)NC(C)=C2C(=O)OCCOc2ccccc2)cc1 (centres undefined)	-	.	.
CCN1C(=O)/C(=C\c2cc(OC)ccc2OC)SC1=S	-	.	.
Cc1cnc2sc(C(=O)Nc3ccccc3)c(C(=O)O)n2c1=O	-	.	.
CCOC(=O)COc1ccc(/C=c2\sc3nc4ccccc4n3c2=O)cc1	-	.	.
CC1=NN(c2cccc(C(=O)O)c2)C(=O)/C1=C\c1ccc(-c2ccc(Cl)c(C(=O)O)c2)o1	101	.	.
COC(=O)c1ccc(Cl)c(NC(=O)C23CC4CC(C)(CC(C)(C4)C2)C3)c1	-	.	.
[O-][n+]1cc(O)c(Br)c2ccccc21	-	.	.
O=C(N/N=C/c1ccc(OC(=O)c2ccc(Br)cc2)cc1)c1cccc([N+](=O)[O-])c1	52.2	.	.
O=C(NC(NC(=S)Nc1ccc(Br)cc1)C(Cl)(Cl)Cl)c1ccccc1F (centres undefined)	103.0	.	.
O=C(OC1CCCCC1)c1ccc2c(c1)C1C=CCC1C(C(=O)O)N2 (centres undefined)	.	-	-
Cn1c(=O)[nH]c(=O)c2c1nc(Br)n2CCOc1ccccc1	-	-	-
Cn1cccc1/C=C1/C(=O)NC(=S)N(c2cccc(Cl)c2)C1=O	100.6	.	.
Cc1cccc(OCCN2CCCCC2)c1	-	.	.
O=C1NC(=S)N/C1=C\c1ccc(-c2cc([N+](=O)[O-])ccc2Br)o1	102.3	.	.
Cc1ccc2c(c1)C(=Cc1nc3ccccc3c(=O)n1-c1ccccc1[N+](=O)[O-])C(=O)N2	103.9	.	.
SMILES	HePTP inh	AP complement	TNAP act DEA
CCn1c2ccccc2c2cc(NS(=O)(=O)c3cccc([N+](=O)[O-])c3)ccc21	-	.	.
COc1cc(/C=C2\C(=O)NC(=O)N(c3ccc(Cl)cc3)C2=O)ccc1OCc1ccc(C(=O)O)cc1	-	.	.
O=C(/C=C/c1cccc([N+](=O)[O-])c1)Nc1ccc2oc(-c3ccccc3F)nc2c1	-	.	.
CCOC(=O)c1ccccc1NC(=O)CN(c1cc(OC)ccc1OC)S(C)(=O)=O	-	.	.
O=C1NC(=O)C(=Cc2ccc(Cl)c([N+](=O)[O-])c2)C(=O)N1	96	.	.
COC(=O)NC(NC(=O)OC)c1ccc(OC)cc1	-	.	.
COc1ccc(/C=C2\SC(=O)N(CCC(=O)N3CCCCC3)C2=O)cc1OC	-	.	.
COc1ccc(Br)cc1/C=C/C(=O)c1ccc(Cl)cc1	-	.	.
O=C(Nc1ccc(Br)cc1C(=O)O)c1cccc(N2C(=O)c3ccccc3C2=O)c1	102	.	.
CCC1(C)C2(C#N)C(N)=NC(OC)(OC)C12C#N (centres undefined)	-	32	-
COc1ccc(/C=C2\SC(=O)N(CCC(=O)N3CCOCC3)C2=O)cc1OC	103.6	.	.
O=C(COc1ccccc1[N+](=O)[O-])Nc1ccc(Cl)cn1	-	.	.
O=C(CN1C(=O)NC2(CCCC2)C1=O)N1CCN(C(=O)c2ccco2)CC1	-	-	-
C=CCN1C(=O)/C(=C\c2ccc(-c3ccc([N+](=O)[O-])cc3C)o2)C(=O)NC1=S	102.6	.	.
CN1CCN(c2ccc([N+](=O)[O-])c(-n3nc(-c4ccc(F)cc4)c4ccccc4c3=O)c2)CC1	-	.	.
Cc1ccc(OC(=O)C(F)(F)F)c2c1NCCC2	-	35	-
Cc1c(-c2ccccc2)[n+](=O)c2c(n1[O-])CCCCC2	-	.	.
COc1cc(/C=C2\SC(=Nc3ccc(C)c(Cl)c3)NC2=O)ccc1O	-	.	.
O=C(O)C1C2CCC(O2)C1C(=O)NCc1ccc(F)cc1 (centres undefined)	103.4	.	.
Cc1ccnc(N=Cc2ccc(C=Nc3cc(C)ccn3)cc2)c1	-	.	.
Cc1cc2c(C)cc(=O)oc2c2c1NCCC2	-	-	-
O=C(Nc1ccc(-c2nc3ccccc3[nH]2)cc1)c1cc2ccccc2o1	101.5	.	.
O=[N+]([O-])c1cccc(CN2CCN(S(=O)(=O)c3ccccc3)CC2)c1	-	.	.
CCC1=NN2C(=N)/C(=C/c3ccc(-c4ccc(C(=O)O)cc4)o3)C(=O)N=C2S1	57	.	.
CCc1cccc(NC(=O)Cc2ccccc2)c1	102	.	.
SMILES	HePTP inh	AP complement	TNAP act DEA
CC(C)c1cccc(C(C)C)c1OCCCCN1CCOCC1	-	.	.
C=CCN1C(=O)/C(=C\c2ccc([N+](=O)[O-])o2)C(=O)NC1=S	102.6	.	.
COc1ccc(-n2c(O)c(/C=C3\C=CC=N3)c(=O)[nH]c2=O)cc1	-	.	.
Cc1nc(=O)c(-c2ccccc2)c(C)n1-c1ccc(OCC(=O)O)cc1	-	.	.
CCOC(=O)c1c(C)[nH]c(N=Nc2ccc(C)cc2)c1C	-	.	.
Clc1ccc(C=NN2CCN(Cc3ccccc3Cl)CC2)cc1Cl	-	.	.
O=C(O)C1Nc2c(Cl)cc(Cl)cc2C2C=CCC12 (centres undefined)	102.7	.	.
Cc1cccc(N2CCN(C(=O)CCCOc3ccc(Cl)cc3Cl)CC2)c1C	-	.	.
CCOC(=O)/C(C#N)=C1/N(C)c2ccccc2N1N	-	.	.
CCc1nnc(NC(=O)c2ccc(S(=O)(=O)NCC(C)C)cc2)s1	-	-	-
CC(=O)Nc1c(Br)cc(C23CC4CC(CC(C4)C2)C3)cc1Br	-	.	.
CC1=NN(c2cccc(C(=O)O)c2)C(=O)/C1=C\c1ccc(-c2ccc([N+](=O)[O-])cc2)o1	-	.	.
Cc1ccccc1C(=O)Nc1ccc(-c2nc3ccccc3[nH]2)cc1	-	.	.
Cc1ccc(S(=O)(=O)/N=C2\C=C(n3cnc4ccccc43)C(=O)c3ccccc32)cc1	85.1	.	.
CC1=C(C#N)c2nc(N)c(C#N)c(C)c2/C1=C/c1ccc(-c2cccc(C(=O)O)c2)o1	103.2	.	.
COc1ccc(/C=N/NC(=O)COc2ccc3c(C)cc(=O)oc3c2)cc1	-	.	.
COc1ccc(CNCc2ccccc2)cc1	-	.	.
O=C(COc1ccc(I)cc1)Nc1ccc2c(c1)oc1ccccc12	102	.	.
CCOc1ccc(C(=O)Nc2ccc(-c3nc4ccccc4s3)cc2)cc1[N+](=O)[O-]	-	.	.
COC(=O)c1c2nc3ccccc3sc-2cc(=O)c1N	68	.	.
